# Screening data from PubChem BioAssay.
# Most compounds without a hit are left out; they make up all but 3.7% or so of the library.
# KCNK9 block = blocks the human KCNK9 two-pore domain potassium channel. B-score at 10 µM. hit rate 1.2% among 310,000. HEK293 KCNK9, FluxOR thallium flux fluorescence; active compounds read low. AID 488922;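 active = ratio B-score over 3 SD below the library mean, with starting fluorescence within 5 SD of its mean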;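 also: negative B-score means less thallium flux so channel inhibition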
# KCNQ1 pot = potentiators or activators of human KCNQ1 potassium channel | P51787 | CHO-K1 KCNQ1, thallium flux FluxOR fluorescence; active compounds read high | B-score at 10 µM | AID 2648 | hit rate 0.35% among 310,000;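 active = fluorescence ratio B-score, a plate-corrected score, at least three library SD, with initial intensity B-score within 5 SD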
#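 assay system = CHO-K1 cells stably expressing KCNQ1 | medium = assay buffer, equal DMSO in all wells | timing = 37 °C overnight plating, 90-min dark dye load, 20-min compound pretreatment | measured by = kinetic FluxOR thallium fluorescence, 10-s 1-Hz baseline, 110-s post-stimulus read | measure = fluorescence change relative to baseline, converted to B score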
# hERG protect = shields human hERG channel from block by proarrhythmic agents; CHO-hERG, FluxOR thallium flux, dofetilide IC70 present; activation (rescue from dofetilide block), less the hit threshold, % at 10 µM; hit rate 0.51% among 310,000; AID 1511;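 active = activation above the mean of controls blocked by dofetilide plus 5 SD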;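 also: thallium influx through hERG after potassium depolarization seen as dye fluorescence rise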
# Kir21 block = inhibitors of mouse Kir2.1 inward-rectifier potassium channel; P35561; HEK293-Kir2.1, FluxOR thallium flux fluorescence; active compounds read low; B-score at 10 µM; hit rate 0.85% among 310,000; AID 1672;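 active = fluorescence ratio B-score at or below minus 3 SD of library scores, with starting-brightness B-score within 2 SD, cut at about -4.2 in these data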;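 also: channel flux triggered by added potassium and thallium sulfate stimulus; B-score of peak minus minimum fluorescence over baseline after thallium stimulus; more negative B-score means stronger Kir2.1 block with less thallium influx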
# KCNQ1 block = inhibitors of human KCNQ1 potassium channel; P51787; CHO-K1 KCNQ1, FluxOR thallium flux fluorescence; active compounds read high; B-score at 10 µM; hit rate 1.3% among 310,000; AID 2642;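 active = compounds whose thallium flux B-score, printed positive for inhibition, exceeds three library SD while starting fluorescence stays within three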;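 also: channel opened by potassium depolarization with thallium stimulus after 20 min compound exposure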
# KCNK3 inh = human KCNK3 channel inhibition, primary screen | O14649 | hit rate 0.84% among 340,000 | AID 602410 | B-score at 10 µM | CHO-KCNK3 thallium flux, FluxOR fluorescence; active compounds read low;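 active = B-score under library mean minus 4 SD, starting fluorescence ratio at most library mean plus 5 SD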;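 also: more negative B-score means stronger inhibition of thallium flux through KCNK3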
# * marks the source's active call; other numbers are inactive results; i = inactive; . = no result shown.
SMILES,KCNK9 block,KCNQ1 pot,hERG protect,Kir21 block,KCNQ1 block,KCNK3 inh
c1csc(COc2ccccc2CNC2CCCCC2)c1,i,i,-6,-4.2*,i,i
COc1cc(N=Nc2cccc(S(N)(=O)=O)c2)c2ccccc2c1N,i,i,-11,0.08,i,i
O=C(N/N=C/c1ccccn1)c1[nH]c2ccc([N+](=O)[O-])cc2c1-c1ccccc1,i,i,-19,-2.5,10*,i
COc1cc(OC)c(NC(=S)Nc2cc(Cl)cc(Cl)c2)cc1Cl,i,i,-11,-1,10*,i
CN1/C(=C\C(=S)Nc2ccccc2)C(C)(C)c2ccccc21,-6.9*,i,-4,-1.9,i,i
Fc1ccc(CN2CCC(Cc3ccccc3)CC2)cc1F,i,i,-9,-1.5,i,i
COc1ccccc1C(=O)NC(CCSC)C(=O)OCC(=O)N1CCCC1=O (stereo unspecified),.,.,.,.,.,i
O=C(c1ccco1)N1CCN(S(=O)(=O)Cc2ccccc2Cl)CC1,i,i,-6,-1.5,i,i
Cn1ccc(C(=O)Nc2ccc(Br)cc2Br)n1,i,i,-11,0.62,i,i
Cc1c(N2C(=O)/C(=C/C3CC=CCC3)SC2=S)c(=O)n(-c2ccccc2)n1C (stereo unspecified),i,i,-1,0.12,i,i
CC1(C(=O)CSc2ncn[nH]2)CCC(=O)O1 (stereo unspecified),i,i,5.0*,-1.6,i,.
COc1ccccc1Cn1c(C(C)C)nc2ccccc21,i,i,-8,-5*,i,i
Cc1cccc(NC(=O)CC(=O)Nc2cccc(C)c2)c1,i,i,-5,-0.08,i,i
O=C(O)c1ccc(Cl)cc1Nc1nc2cc(Cl)ccc2o1,i,i,5.6*,0.75,i,i
Brc1cc2c(cc1-c1nc3ccccc3s1)OCO2,-7.1*,i,-3,-1.9,i,i
CN(C(=O)COC(=O)CNC(=O)c1ccc(Cl)cc1Cl)c1ccccc1,i,i,-6,-0.64,i,i
CCC(C(=O)NC1CCCCC1)N(Cc1cccs1)C(=O)c1snc(C(N)=O)c1N (stereo unspecified),i,i,-16,0.76,6*,i
CC(C)CCNC(=O)Cn1c(=O)oc2cc(S(=O)(=O)N3CCc4ccccc43)ccc21,-9.2*,i,-1,-0.56,i,i
O=C(NCc1ccc2c(c1)OCO2)C(=O)NCC1OCCCN1S(=O)(=O)c1ccc(F)cc1 (stereo unspecified),i,i,-6,-1.7,i,i
C=CCn1c(Cc2cccs2)nnc1SC/C=C/c1ccccc1,i,i,-15,-15*,i,i
CCC(C)NC(=O)[C@@H]1CSC2c3ccccc3C(=O)N21 (stereo partly specified),i,i,-6,-0.05,i,i
O=C(NC(=S)NNC(=O)[C@H]1C[C@@H]1c1ccccc1)c1ccc(F)cc1,i,i,-23,0.01,6*,i
O=C(CCS(=O)(=O)c1ccc(Cl)cc1)N1CCCc2ccccc21,i,i,-9,-4.8*,i,i
Cc1cc(/C=N/NC(=O)C(=O)N2CCCC2)c(C)n1-c1cccc(Br)c1,i,i,-2,-1.4,i,i
N#C/C(=C\c1coc2ccccc2c1=O)C(N)=S,i,i,-16,0.13,i,i
SMILES,KCNK9 block,KCNQ1 pot,hERG protect,Kir21 block,KCNQ1 block,KCNK3 inh
O=C(COc1ccc(Cl)cc1Cl)N(Cc1ccco1)C1CCS(=O)(=O)C1 (stereo unspecified),-7*,i,-2,-0.38,i,i
Cc1ccc(NC(=O)c2cccc(S(=O)(=O)N3CCN(C)CC3)c2)cc1F,i,i,-10,-0.02,i,i
CCC1(C)Cc2c(sc3nc(SC)[nH]c(=S)c23)CO1 (stereo unspecified),i,74*,49*,2.1,i,.
COC(=O)CNC(c1ccccc1Cl)c1cc(Br)ccc1NS(=O)(=O)c1ccc(C)cc1 (stereo unspecified),-6.8*,i,-13,-1.8,i,i
Cc1ccc(CNC(=O)NCc2ccccc2)cc1,i,i,-5,0.54,i,i
O=[N+]([O-])c1ccc(O)c(/C=N\N=C2c3ccccc3-c3ccccc32)c1,i,i,-17,0.19,7*,i
O=C(N/N=C\c1cccc(F)c1)c1ccc(Cn2cc(Br)c([N+](=O)[O-])n2)o1,i,i,-8,0.48,i,i
CCN(CC(=O)Nc1c(F)cccc1F)C(=O)c1ccc(=O)n(C)n1,.,.,.,.,.,i
CCN(CC)c1ccc(/C=C(/C#N)c2nc3ccc(C)cc3[nH]2)c(OC(C)C)c1,i,i,-38,-1.7,9*,i
Fc1cccc(C2NN=C(c3ccccc3)S2)c1 (stereo unspecified),i,i,11*,0.09,i,i
COC(=O)c1ccccc1Sc1c(/C=N/OC(=O)c2ccccc2)c(C(F)(F)F)nn1C,i,i,-5,0.68,i,i
CCOC(=O)c1ccccc1NC(=O)COC(=O)CSc1ccccc1,i,i,-5,-0.33,i,i
Cc1ccc(S(=O)(=O)N2CCN(C(=O)[C@H](Cc3ccccc3)NC(=O)c3ccco3)CC2)cc1C,.,.,.,.,.,i
CC(C)(C)c1ccc(NC(=O)C(=O)C2C(=O)Nc3ccccc32)cc1 (stereo unspecified),i,i,5.7*,1.7,i,i
COc1ccc(Nc2cc(C)nc(N)n2)cc1,i,i,-6,-0.8,i,i
CCOC(=O)c1cc(CC)sc1/N=C/C1=C(O)CCCC1=O,i,i,-6,-0.19,i,i
Cc1ccc(C(OCC(O)CNCc2ccc(F)cc2)c2ccccc2)cc1 (stereo unspecified),i,i,-16,-12*,i,i
CCN(CCCNC(=O)COc1cc(=O)n(C)c2ccccc12)c1cccc(C)c1,i,i,-18,-6.8*,i,i
O=C(Nc1cccc(-c2nc3ccccc3[nH]2)c1)c1ccco1,-6.9*,i,-37,0.69,i,i
CC(C)Oc1ccc(C(=O)Nc2cccc3cccnc23)cc1,-6.8*,i,-4,-1.2,i,i
COCCN(C(=O)Cn1c(C(F)(F)F)nc2ccccc21)c1c(N)n(Cc2ccccc2)c(=O)[nH]c1=O,i,i,-11,1.1,i,i
C=CC[C@H]1CC(Cc2ccccc2)=C[C@H](CC=C)N1,i,i,-12,-6.5*,i,i
CN(CC(=O)Nc1ccc(N2CCOCC2)cc1)C(=O)CCc1cc(C(C)(C)C)c(O)c(C(C)(C)C)c1,i,i,-6,0,i,i
